Experimental data collected from several papers.
Lines come from different studies, so protocols differ.
Target: Casein kinase I isoform delta (CSNK1D, Homo sapiens, UniProt P48730)
Residues used in one study (P48730 1-294): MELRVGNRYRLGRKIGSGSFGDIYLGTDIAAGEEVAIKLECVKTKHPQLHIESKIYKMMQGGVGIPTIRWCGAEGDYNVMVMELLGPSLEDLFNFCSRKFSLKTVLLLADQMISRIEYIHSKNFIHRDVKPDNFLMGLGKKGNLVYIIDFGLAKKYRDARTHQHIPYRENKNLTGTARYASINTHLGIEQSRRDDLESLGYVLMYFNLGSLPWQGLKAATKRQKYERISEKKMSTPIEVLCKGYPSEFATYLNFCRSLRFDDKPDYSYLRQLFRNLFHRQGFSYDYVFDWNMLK

| observed | mode | technique | concentration | quantity | result | Structure (SMILES) |
| --- | --- | --- | --- | --- | --- | --- |
| binding |  |  | 1 µM | remaining binding | 99% | Cc1ccc(NC(=O)c2ccnc(C(F)(F)F)c2)cc1-c1cc(OCCO)nc(N2CCOCC2)c1 |
| cell-free assay |  |  | 1 µM | remaining signal | 100% | C#Cc1cnc(Nc2ccnc(CO)c2)nc1Nc1ccccc1S(C)(=O)=NC#N (stereo not drawn) |
| enzyme activity | inhibitor |  | 1 µM | inhibition | 0% | CO[C@@H]1[C@H](N(C)C(=O)c2ccccc2)C[C@H]2O[C@]1(C)n1c3ccccc3c3c4c(c5c6ccccc6n2c5c31)C(=O)NC4 |
| binding |  |  | 0.1 µM | remaining binding | 100% | C1=C/COCc2cc(ccc2OCCN2CCCC2)Nc2nccc(n2)-c2cccc(c2)COC/1 |
| binding |  | SPR |  | kon | 335000 M⁻¹ s⁻¹ | c1cc(Nc2cc(C3CC3)n[nH]2)nc(Nc2ccc3nc[nH]c3c2)n1 |
| binding |  |  | 1 µM | remaining binding | 94% | COc1ccc2[nH]c3c4[nH]c5ccc(OC)cc5c4c4c(c3c2c1)C(=O)NC4=O |
| enzyme activity | inhibitor |  | 1 µM | inhibition | 8% | C=CC(=O)N1CCC([C@@H]2CCNc3c(C(N)=O)c(-c4ccc(Oc5ccccc5)cc4)nn32)CC1 |
| binding |  |  | 1 µM | remaining binding | 119% | COc1ccc2oc(-c3ccc4nc(N)oc4c3)c/c(=N\c3ccccc3NC(=O)CCN)c2c1 |
| binding |  | competition with immobilised ligand | 0.5 µM | remaining binding | 87% | CCCCC(=O)Nc1ccc(-c2ccc3ncn(CCC)c(=O)c3c2)cn1 |
| enzyme activity | inhibitor |  | 1 µM | activity vs control | 105% | CC(C)S(=O)(=O)c1ccc2nccc(Nc3ccc4sc(C5CCCC5)nc4c3)c2c1 |
| binding |  | SPR |  | kon | 809000 M⁻¹ s⁻¹ | c1cc(-c2cnn3cc(-c4ccc(OCCN5CCCCC5)cc4)cnc23)ccn1 |
| cell-free assay |  | competition with immobilised ligand | 25 µM | remaining binding | 100% | N#Cc1ccc(NC(=O)Nc2ccccc2)cc1 |
